Test results as given in ChEMBL document CHEMBL1133647, “Discovery of a potent, highly selective, and orally efficacious small-molecule activator of the insulin receptor” (J Med Chem, 2000).
Each block holds one compound with its values, some of them ahead of it. The source made the active and inactive calls. Unless noted, the rule behind the calls is not given here.

How the values were obtained:
[1] = molecular target: T1, Insulin receptor (Homo sapiens, UniProt P06213); assay: Activation of human insulin receptor tyrosine kinase (IRTK)
T1 sequence (P06213 28-758 limits assumed): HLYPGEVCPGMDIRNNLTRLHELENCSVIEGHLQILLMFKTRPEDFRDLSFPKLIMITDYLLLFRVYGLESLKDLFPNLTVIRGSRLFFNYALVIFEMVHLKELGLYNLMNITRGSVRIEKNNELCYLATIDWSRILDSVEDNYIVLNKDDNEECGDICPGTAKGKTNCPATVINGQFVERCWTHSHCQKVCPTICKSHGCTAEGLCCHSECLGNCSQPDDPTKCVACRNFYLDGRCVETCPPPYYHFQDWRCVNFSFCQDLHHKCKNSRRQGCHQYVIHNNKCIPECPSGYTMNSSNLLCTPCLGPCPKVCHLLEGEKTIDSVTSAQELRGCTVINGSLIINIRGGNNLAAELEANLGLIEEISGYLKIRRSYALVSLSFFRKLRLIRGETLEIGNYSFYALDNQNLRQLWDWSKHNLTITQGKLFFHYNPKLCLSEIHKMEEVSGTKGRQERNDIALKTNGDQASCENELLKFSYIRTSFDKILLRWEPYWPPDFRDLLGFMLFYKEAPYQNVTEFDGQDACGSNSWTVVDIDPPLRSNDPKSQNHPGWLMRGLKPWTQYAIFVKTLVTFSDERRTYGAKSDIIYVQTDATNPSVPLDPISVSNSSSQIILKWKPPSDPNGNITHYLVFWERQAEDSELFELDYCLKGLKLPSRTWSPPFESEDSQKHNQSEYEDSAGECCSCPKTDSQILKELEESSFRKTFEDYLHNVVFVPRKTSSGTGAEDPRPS
T1 sequence (P06213 763-1382 limits assumed): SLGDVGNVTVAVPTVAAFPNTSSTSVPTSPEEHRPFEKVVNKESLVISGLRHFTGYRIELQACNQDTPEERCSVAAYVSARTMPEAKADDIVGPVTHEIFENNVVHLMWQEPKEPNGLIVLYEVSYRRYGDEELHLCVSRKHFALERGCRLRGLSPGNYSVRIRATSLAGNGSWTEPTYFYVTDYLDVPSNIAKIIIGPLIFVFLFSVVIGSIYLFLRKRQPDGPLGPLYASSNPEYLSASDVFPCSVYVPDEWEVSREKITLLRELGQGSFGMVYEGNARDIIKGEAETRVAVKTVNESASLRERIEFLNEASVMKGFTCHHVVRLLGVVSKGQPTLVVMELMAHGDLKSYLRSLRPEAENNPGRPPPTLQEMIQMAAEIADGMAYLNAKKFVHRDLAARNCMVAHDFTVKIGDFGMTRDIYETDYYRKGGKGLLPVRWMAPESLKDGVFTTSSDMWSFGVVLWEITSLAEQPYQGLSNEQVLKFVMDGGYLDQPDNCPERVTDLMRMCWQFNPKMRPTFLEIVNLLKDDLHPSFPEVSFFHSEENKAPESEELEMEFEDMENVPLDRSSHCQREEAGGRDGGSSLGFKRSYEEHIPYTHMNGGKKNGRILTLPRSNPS
Procedure, shortened: (§1)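 CHO cells stably transfected with human insulin receptor, plated 150 000 cells/well for 24 h, serum-starved 2 h, then exposed to compound 20 min at 37 °C. Lysate IR captured on anti-IR antibody wells (16 h, 4 °C), kinase reaction 40 min at 25 °C, radioactivity on phosphocellulose filters. Activity as % of maximal response to 100 nM insulin.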

[2] = molecular target: Platelet-derived growth factor receptor beta (Homo sapiens) (UniProt P09619); assay: Percent platelet derived growth factor receptor (PDGFR) activity at 30 uM (NS = less than 5% activation); format: functional
Sequence of Platelet-derived growth factor receptor beta (Homo sapiens) (P09619 whole entry): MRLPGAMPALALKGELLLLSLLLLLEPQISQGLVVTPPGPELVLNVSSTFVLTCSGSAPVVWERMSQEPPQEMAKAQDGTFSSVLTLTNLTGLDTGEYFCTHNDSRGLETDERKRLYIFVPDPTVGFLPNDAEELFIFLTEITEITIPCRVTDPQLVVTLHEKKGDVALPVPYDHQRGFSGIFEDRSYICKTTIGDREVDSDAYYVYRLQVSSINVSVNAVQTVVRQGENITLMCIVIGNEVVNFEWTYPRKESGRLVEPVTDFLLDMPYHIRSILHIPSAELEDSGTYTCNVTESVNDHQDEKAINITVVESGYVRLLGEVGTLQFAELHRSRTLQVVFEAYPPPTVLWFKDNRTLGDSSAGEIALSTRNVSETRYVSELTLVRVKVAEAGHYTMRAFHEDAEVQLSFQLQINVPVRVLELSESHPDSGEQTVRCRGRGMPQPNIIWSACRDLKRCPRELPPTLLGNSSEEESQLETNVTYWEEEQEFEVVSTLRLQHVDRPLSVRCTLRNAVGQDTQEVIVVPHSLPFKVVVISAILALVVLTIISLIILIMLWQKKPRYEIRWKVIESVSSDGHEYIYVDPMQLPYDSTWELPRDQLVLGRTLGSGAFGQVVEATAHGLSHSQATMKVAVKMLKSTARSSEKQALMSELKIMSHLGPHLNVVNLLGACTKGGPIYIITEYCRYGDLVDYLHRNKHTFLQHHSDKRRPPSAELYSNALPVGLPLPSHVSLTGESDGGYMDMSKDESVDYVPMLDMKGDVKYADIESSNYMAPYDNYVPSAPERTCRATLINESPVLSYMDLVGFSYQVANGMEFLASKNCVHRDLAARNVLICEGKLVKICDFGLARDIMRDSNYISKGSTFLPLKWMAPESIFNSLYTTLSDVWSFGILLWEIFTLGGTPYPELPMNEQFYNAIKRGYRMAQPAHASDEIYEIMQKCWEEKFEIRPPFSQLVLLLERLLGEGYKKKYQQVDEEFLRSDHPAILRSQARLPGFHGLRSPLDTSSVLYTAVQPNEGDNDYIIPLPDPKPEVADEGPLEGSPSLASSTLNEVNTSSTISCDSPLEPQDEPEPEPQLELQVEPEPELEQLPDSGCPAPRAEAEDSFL
Procedure, shortened: (§2)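 PDGFR counterscreen: cell-based receptor activation assay run like the CHO IR assay (20 min compound exposure, lysate capture, radiometric kinase readout). Compound tested at 30 uM; result as % of control response to 100 nM PDGF.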

[3] = molecular target: Insulin-like growth factor 1 receptor (Homo sapiens) (UniProt P08069); assay: Percent insulin like growth factor receptor(IGFIR) activity at 30 uM; format: functional
Sequence of Insulin-like growth factor 1 receptor (Homo sapiens) (P08069 31-736 limits assumed): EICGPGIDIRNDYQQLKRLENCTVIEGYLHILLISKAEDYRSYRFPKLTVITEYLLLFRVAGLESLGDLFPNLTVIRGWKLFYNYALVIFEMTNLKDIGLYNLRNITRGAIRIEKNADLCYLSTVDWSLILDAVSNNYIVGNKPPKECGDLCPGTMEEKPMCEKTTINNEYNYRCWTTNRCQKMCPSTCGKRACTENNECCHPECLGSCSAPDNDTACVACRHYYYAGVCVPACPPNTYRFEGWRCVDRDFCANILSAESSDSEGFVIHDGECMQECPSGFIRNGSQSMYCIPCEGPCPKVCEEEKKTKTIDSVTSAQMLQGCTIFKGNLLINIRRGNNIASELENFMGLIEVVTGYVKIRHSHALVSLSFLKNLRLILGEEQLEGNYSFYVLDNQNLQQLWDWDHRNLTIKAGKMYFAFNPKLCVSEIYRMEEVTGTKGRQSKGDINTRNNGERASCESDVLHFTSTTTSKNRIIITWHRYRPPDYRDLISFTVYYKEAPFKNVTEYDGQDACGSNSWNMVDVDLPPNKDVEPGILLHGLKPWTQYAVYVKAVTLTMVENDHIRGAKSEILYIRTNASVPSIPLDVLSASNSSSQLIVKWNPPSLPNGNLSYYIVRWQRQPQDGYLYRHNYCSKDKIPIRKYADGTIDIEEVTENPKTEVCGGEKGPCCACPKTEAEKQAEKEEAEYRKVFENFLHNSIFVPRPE
Sequence of Insulin-like growth factor 1 receptor (Homo sapiens) (P08069 741-1367 limits assumed): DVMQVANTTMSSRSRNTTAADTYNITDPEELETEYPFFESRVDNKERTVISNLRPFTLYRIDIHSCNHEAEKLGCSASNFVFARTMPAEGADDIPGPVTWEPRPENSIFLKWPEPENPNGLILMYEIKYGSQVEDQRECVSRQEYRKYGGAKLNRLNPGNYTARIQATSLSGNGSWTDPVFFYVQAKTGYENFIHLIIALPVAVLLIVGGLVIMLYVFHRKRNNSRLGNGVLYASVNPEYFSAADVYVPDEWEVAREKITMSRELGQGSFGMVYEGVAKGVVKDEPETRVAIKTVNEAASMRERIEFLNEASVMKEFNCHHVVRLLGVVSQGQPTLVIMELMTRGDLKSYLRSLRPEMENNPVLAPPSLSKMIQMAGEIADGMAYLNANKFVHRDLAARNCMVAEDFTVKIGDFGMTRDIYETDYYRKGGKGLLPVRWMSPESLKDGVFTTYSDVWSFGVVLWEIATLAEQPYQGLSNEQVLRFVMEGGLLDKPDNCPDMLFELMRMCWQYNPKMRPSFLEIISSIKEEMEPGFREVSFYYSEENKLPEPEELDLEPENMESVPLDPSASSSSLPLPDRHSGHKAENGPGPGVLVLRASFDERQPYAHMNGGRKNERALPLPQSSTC
Procedure, shortened: (§3)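 IGFIR counterscreen: cell-based receptor activation assay run like the CHO IR assay (20 min compound exposure, lysate capture, radiometric kinase readout). Compound tested at 30 uM; result as % of control response to 100 nM IGFI.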

[4] = molecular target: Epidermal growth factor receptor (Homo sapiens) (UniProt P00533); assay: Percent epidermal growth factor receptor (EGFR) activity at 30 uM; format: functional
Sequence of Epidermal growth factor receptor (Homo sapiens) (P00533 whole entry): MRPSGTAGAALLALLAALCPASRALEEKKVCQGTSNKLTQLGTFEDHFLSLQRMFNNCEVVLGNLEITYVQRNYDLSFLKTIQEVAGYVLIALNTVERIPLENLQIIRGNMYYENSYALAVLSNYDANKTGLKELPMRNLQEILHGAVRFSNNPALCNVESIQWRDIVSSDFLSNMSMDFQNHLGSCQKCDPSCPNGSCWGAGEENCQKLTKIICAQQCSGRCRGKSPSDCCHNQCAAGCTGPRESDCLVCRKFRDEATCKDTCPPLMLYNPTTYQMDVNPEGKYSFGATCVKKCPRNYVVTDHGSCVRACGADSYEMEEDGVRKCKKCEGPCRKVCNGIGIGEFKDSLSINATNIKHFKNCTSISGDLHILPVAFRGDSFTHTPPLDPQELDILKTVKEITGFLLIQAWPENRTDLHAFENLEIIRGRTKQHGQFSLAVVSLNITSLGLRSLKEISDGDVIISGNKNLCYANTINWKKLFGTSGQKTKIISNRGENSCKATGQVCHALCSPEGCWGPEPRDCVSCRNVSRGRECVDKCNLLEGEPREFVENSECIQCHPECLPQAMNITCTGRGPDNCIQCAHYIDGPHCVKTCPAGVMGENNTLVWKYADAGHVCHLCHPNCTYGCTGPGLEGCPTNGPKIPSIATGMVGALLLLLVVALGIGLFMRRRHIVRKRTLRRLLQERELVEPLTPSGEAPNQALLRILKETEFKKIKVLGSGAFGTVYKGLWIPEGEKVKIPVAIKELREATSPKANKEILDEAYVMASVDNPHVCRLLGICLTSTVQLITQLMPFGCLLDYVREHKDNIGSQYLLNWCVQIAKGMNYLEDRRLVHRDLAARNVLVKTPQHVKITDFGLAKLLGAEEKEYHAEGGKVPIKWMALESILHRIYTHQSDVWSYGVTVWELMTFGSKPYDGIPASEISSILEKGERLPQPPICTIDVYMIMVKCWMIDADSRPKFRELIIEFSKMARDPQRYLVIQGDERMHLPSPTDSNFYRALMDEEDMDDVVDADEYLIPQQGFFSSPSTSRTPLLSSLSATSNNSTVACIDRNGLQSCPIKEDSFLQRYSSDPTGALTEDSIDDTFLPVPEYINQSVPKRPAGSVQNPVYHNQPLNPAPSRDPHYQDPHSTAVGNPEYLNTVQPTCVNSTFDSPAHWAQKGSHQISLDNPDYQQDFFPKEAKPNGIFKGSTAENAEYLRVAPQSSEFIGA
Procedure, shortened: (§4)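 EGFR counterscreen: cell-based receptor activation assay run like the CHO IR assay (20 min compound exposure, lysate capture, radiometric kinase readout). Compound tested at 30 uM; result as % of control response to 100 nM EGF.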

[5] = area under curve in preclinical species was measured after Intravenous administration at the given dose (0.01 mg/kg) in monkey; format: ADME, organism-based; settings: simiiformes, in vivo
Procedure, shortened: (§5)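 Male rats, beagle dogs and rhesus monkeys dosed iv in ethanol/PEG400/water (1:3:6, v/v/v), n = 2. Plasma extracted and drug quantified by LC-MS/MS (LOQ = 8-100 ng/mL) against a dihydroxybenzoquinone internal standard.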

[6] = molecular target: Epidermal growth factor receptor (Homo sapiens) (UniProt P00533); assay: Percent epidermal growth factor receptor (EGFR) activity at 30 uM (NS = less than 5% activation); format: functional; procedure, shortened: as §4
[7] = bioavailability in preclinical species was measured after oral administration at the given dose (0.5 mg/kg) in dog; format: ADME, organism-based, Canis lupus familiaris; settings: in vivo
Procedure, shortened: (§6)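 Beagle dogs or rhesus monkeys (male) dosed orally at 0.5 mg/kg as a 0.5% methylcellulose suspension with 0.02% sodium lauryl sulfate. Plasma extracted and drug measured by LC-MS/MS (LOQ = 8-100 ng/mL) with an internal standard; bioavailability relative to iv dosing.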

[8] = Time taken for maximum concentration in preclinical species was measured after oral administration at the given dose (0.5 mg/kg) in dog; format: ADME, organism-based, Canis lupus familiaris; settings: in vivo; procedure, shortened: as §6
[9] = Time taken for maximum concentration in preclinical species was measured after oral administration at the given dose (0.5 mg/kg) in rat; format: ADME, organism-based; settings: in vivo
Procedure, shortened: (§7)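 Male rats dosed orally at 0.5 mg/kg in ethanol/PEG400/water (1:3:6, v/v/v). Plasma extracted and drug measured by LC-MS/MS (LOQ = 8-100 ng/mL) with an internal standard; bioavailability relative to iv dosing.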

[10] = area under curve in preclinical species was measured after Intravenous administration at the given dose (0.05 mg/kg) in rat; format: ADME, organism-based; settings: in vivo; procedure, shortened: as §5
[11] = organism: Mus musculus; assay: Blood glucose level for the age- and sex-matched ob/+ lean mice; format: functional, organism-based
Procedure, shortened: (§8)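 Male ob/ob mice, 12 weeks old, with ob/+ lean controls, housed 7–9 per cage on chow and water ad libitum. Daily oral gavage of compound or vehicle (0.5% methylcellulose). Food was removed 0–6 h after dosing on days 1 and 2, then fed ad libitum. Blood glucose was taken before dosing and at 24 h after dosing, n = 10/group.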

[12] = molecular target: Insulin-like growth factor 1 receptor (Homo sapiens) (UniProt P08069); assay: Percent insulin like growth factor receptor(IGFIR) activity at 30 uM (NS = less than 5% activation); format: functional; procedure, shortened: as §3
[13] = test system: Mus musculus; assay: Percent reduction of blood glucose level in a dose-dependent manner at 1 mpk administered once daily for 8-14 days by gavage to ad libitum fed animals; format: functional
[14] = area under curve in preclinical species was measured after Intravenous administration at the given dose (0.1 mg/kg) in dog; format: ADME, organism-based, Canis lupus familiaris; settings: in vivo; procedure, shortened: as §5
[15] = area under curve in preclinical species was measured after oral administration at the given dose (0.5 mg/kg) in dog; format: ADME, organism-based, Canis lupus familiaris; settings: in vivo; procedure, shortened: as §6
[16] = bioavailability in preclinical species was measured after oral administration at the given dose (0.5 mg/kg) in monkey; format: ADME, organism-based; settings: primates, in vivo; procedure, shortened: as §6
[17] = maximum concentration in plasma in preclinical species was measured after oral administration at the given dose (0.5 mg/kg) in dog; format: ADME, organism-based, Canis lupus familiaris; design: dose 0.5 mg/kg, route oral; procedure, shortened: as §6
[18] = volume of distribution in preclinical species was measured after Intravenous administration at the given dose (0.05 mg/kg) in rat; format: ADME, organism-based; settings: in vivo, read-out: Vdss; procedure, shortened: as §5
[19] = test system: Mus musculus; assay: Decrease in blood glucose concentration at 24 hr postdosing of 10 mpk; format: functional, organism-based; procedure, shortened: as §8
[20] = plasma clearance in preclinical species was measured after Intravenous administration at the given dose (0.01 mg/kg) in monkey; format: ADME, organism-based; settings: simiiformes, in vivo; procedure, shortened: as §5
[21] = test system: Canis familiaris; assay: plasma clearance in preclinical species was measured after Intravenous administration at the given dose (0.1 mg/kg) in dog; format: ADME, organism-based, Canis lupus familiaris; settings: in vivo; procedure, shortened: as §5
[22] = test system: Canis familiaris; assay: volume of distribution in preclinical species was measured after Intravenous administration at the given dose (0.1 mg/kg) in dog; format: ADME, organism-based, Canis lupus familiaris; settings: in vivo; procedure, shortened: as §5
[23] = terminal half life in preclinical species was measured after Intravenous administration at the given dose (0.01 mg/kg) in monkey; format: ADME, organism-based; settings: simiiformes, in vivo; procedure, shortened: as §5
[24] = test system: Mus musculus; assay: Percent reduction of blood glucose level in a dose-dependent manner at 0.1 mpk administered once daily for 8-14 days by gavage to ad libitum fed animals; format: functional
[25] = maximum concentration in plasma in preclinical species was measured after oral administration at the given dose (0.5 mg/kg) in rat; format: ADME, organism-based; design: dose 0.5 mg/kg, route oral; procedure, shortened: as §7
[26] = test system: Mus musculus; assay: Percent reduction of blood glucose level in a dose-dependent manner at 10 mpk administered once daily for 8-14 days by gavage to ad libitum fed animals; format: functional
[27] = test system: Canis familiaris; assay: terminal half life in preclinical species was measured after Intravenous administration at the given dose (0.1 mg/kg) in dog; format: ADME, organism-based, Canis lupus familiaris; settings: in vivo; procedure, shortened: as §5
[28] = test system: Mus musculus; assay: Blood glucose concentration at predosing of 10 mpk; format: functional, organism-based; procedure, shortened: as §8
[29] = terminal half life in preclinical species was measured after Intravenous administration at the given dose (0.05 mg/kg) in rat; format: ADME, organism-based; settings: in vivo; procedure, shortened: as §5
[30] = plasma clearance in preclinical species was measured after Intravenous administration at the given dose (0.05 mg/kg) in rat; format: ADME, organism-based; settings: read-out: Clp; procedure, shortened: as §5
[31] = volume of distribution in preclinical species was measured after Intravenous administration at the given dose (0.01 mg/kg) in monkey; format: ADME, organism-based; settings: simiiformes, in vivo; procedure, shortened: as §5
[32] = maximum concentration in plasma in preclinical species was measured after oral administration at the given dose (0.5 mg/kg) in monkey; format: ADME, organism-based; design: dose 0.5 mg/kg, route oral; settings: simiiformes; procedure, shortened: as §6
[33] = area under curve in preclinical species was measured after oral administration at the given dose (0.5 mg/kg) in monkey; format: ADME, organism-based; settings: simiiformes, in vivo; procedure, shortened: as §6
[34] = bioavailability in preclinical species was measured after oral administration at the given dose (0.5 mg/kg) in rat; format: ADME, organism-based; settings: in vivo; procedure, shortened: as §7
[35] = Time taken for maximum concentration in preclinical species was measured after oral administration at the given dose (0.5 mg/kg) in monkey; format: ADME, organism-based; settings: simiiformes, in vivo; procedure, shortened: as §6
[36] = molecular target: Platelet-derived growth factor receptor beta (Homo sapiens) (UniProt P09619); assay: Percent platelet derived growth factor receptor (PDGFR) activity at 30 uM; format: functional; procedure, shortened: as §2
[37] = molecular target: Insulin-like growth factor 1 receptor (Homo sapiens) (UniProt P08069); assay: Percent insulin like growth factor receptor(IGFIR) activity at 30 uM ( NS = less than 5% activation); format: functional; procedure, shortened: as §3
[38] = molecular target: T1, Insulin receptor; assay: Activation of human insulin receptor tyrosine kinase (NA = inactive up to 100 uM); procedure, shortened: as §1

SMILES: Cn1cc(C2=C(O)C(O)=C(c3ccccc3)C(=O)C2=O)c2ccccc21
- AUC [5]: 8370 ng·h/mL
- Activation [6]: inactive
- EC50 [1]: 0.3 µM
- bioavailability [7]: 59.2%
- Tmax [8]: 2.5 h
- Activation [2]: inactive
- Tmax [9]: 10 h
- AUC [10]: 21800 ng·h/mL
- Concentration [11]: 143 mg/dL
- Activation [12]: inactive
- Reduction [13]: 47%
- AUC [14]: 89800 ng·h/mL
- AUC [15]: 266000 ng·h/mL
- bioavailability [16]: 66.5%
- Cmax [17]: 5270 ng/mL
- Vd [18]: 0.1 L/kg
- Concentration [19]: 150 mg/dL
- Clp [20]: 1.2 mL/h/kg
- Clp [21]: 1.14 mL/h/kg
- Vdss [22]: 0.56 L/kg
- T1/2 [23]: 66 h
- Reduction [24]: 29%
- Cmax [25]: 4880 ng/mL
- Reduction [26]: 84%
- T1/2 [27]: 93.5 h
- Concentration [28]: 233 mg/dL
- half-life [29]: 32 h
- clearance [30]: 2.28 mL/h/kg
- Vdss [31]: 0.31 L/kg
- Cmax [32]: 7590 ng/mL
- AUC [33]: 278000 ng·h/mL
- bioavailability [34]: 79.3%
- Tmax [35]: 8 h

SMILES: Cc1cccc2c(C3=C(O)C(O)=C(c4c[nH]c5ccccc45)C(=O)C3=O)c[nH]c12
- EC50 [1]: 7 µM
- Activation [3]: 32%
- Activation [4]: 25%

SMILES: O=C1C(O)=C(c2ccc3ccccc3c2)C(=O)C(O)=C1c1ccccc1
- EC50 [1]: 30 µM
- Activation [2]: inactive
- Activation [12]: inactive

SMILES: COc1ccc(C2=C(O)C(O)=C(c3ccccc3)C(=O)C2=O)cc1
- Activation [6]: inactive
- Activation [2]: inactive
- Activation [37]: inactive
- EC50 [38]: Not Active

Continued by falling EC50 [1], values first:

- EC50 [1]: 6 µM
- Activation [2]: inactive
- Activation [12]: inactive
SMILES: O=C1C(O)=C(c2cccc3ccccc23)C(=O)C(O)=C1c1ccccc1

- EC50 [1]: 5 µM
- Activation [3]: 38%
- Activation [4]: 15%
- Activation [36]: 6%
SMILES: C=CC(C)(C)c1[nH]c2ccccc2c1C1=C(O)C(O)=C(c2c[nH]c3c(CC=C(C)C)cccc23)C(=O)C1=O

- Activation [6]: inactive
- EC50 [1]: 1.5 µM
- Activation [2]: inactive
- Activation [12]: inactive
SMILES: O=C1C(O)=C(c2coc3ccccc23)C(=O)C(O)=C1c1ccccc1

- Activation [6]: inactive
- EC50 [1]: 1 µM
- Activation [2]: inactive
- Activation [12]: inactive
SMILES: O=C1C(O)=C(c2csc3ccccc23)C(=O)C(O)=C1c1ccccc1

- EC50 [1]: 0.3 µM
- Activation [2]: inactive
- Activation [3]: 41%
- Activation [4]: 20%
SMILES: O=C1C(O)=C(c2c[nH]c3ccccc23)C(=O)C(O)=C1c1ccccc1
